In assay [1] the test system is 2008. Briefly: Compound was tested for 50% growth inhibitory concentration by using human ovarian carcinoma cell lines (2008). The class given is functional. Put shortly:
(§1)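 Cultured human tumor cells were seeded at 500-2000 cells/well, allowed to attach for 48 h, then exposed continuously for 48 h to DMSO vehicle or agent at five concentrations (e.g., 50-0.08 μM, 10-0.016 μM or 1-0.0016 μM series), each in quadruplicate. A time-zero plate was included. Cell number was read by MTS/phenazine methanesulfonate at A490-A630. Values are means (N = 4 over 10 concentrations) ± SD.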

The test system of another assay is MDA-MB-231. Briefly: Compound was tested for 50% Growth Inhibitory concentration by using MDA-MB-231 cell lines. The class given is functional. Conditions: Homo sapiens. Put shortly:
as §1

Assay [2] deals with A2780. Briefly: Compound was tested for colchicine Binding Inhibition by using human ovarian carcinoma cell line (at 5 uM ). The class given is functional. Put shortly: (§2)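 [3H]colchicine (5 μM) was incubated with 1 μM tubulin and agent (1-250 μM) or DMSO vehicle (5% v/v) at 30 °C for 15 min or 37 °C for 10 min, in 1 M monosodium glutamate, 0.1 M glucose-1-phosphate, 1 mM MgCl2, 1 mM GTP and 0.5 mg/mL BSA. Samples were filtered through DEAE-cellulose and counted by scintillation. Values are means (N = 9 over four concentrations) ± SD.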

For assay [3], the system named is A2780. Briefly: Compound was tested for Tubulin polymerization inhibition by using human ovarian carcinoma cell lines. The assay is classed as functional. Put shortly: (§3)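 Tubulin (10 μM final, 1 mg/mL) was preincubated with agent in DMSO (4% v/v final) and 0.8 M monosodium glutamate for 15 min at 30 °C, then cooled to 0 °C and GTP (0.4 mM final) added. Turbidity at 350 nm was followed for 20 min at 30 °C. […] Values are averages of two determinations.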

Assay [4] has as its system PC-3. Briefly: Compound was tested for 50% growth inhibitory concentration by using human prostate carcinoma cell lines (PC -3). The assay is classed as functional. Summed up: as §1
The test system of assay [5] is A2780. Briefly: Compound was tested for Tubulin polymerization inhibition by using human ovarian cancer cell lines. The class given is functional. Summed up: as §3
The subject of assay [6] is A2780. Briefly: Tested for colchicine binding inhibition, using human ovarian cancer cell lines (at 5 uM ). The assay is classed as functional. Summed up:
as §2

Assay [7] deals with PC-3. Briefly: 50% Growth inhibitory concentration by using PC -3 human prostate carcinoma cell lines (48h continuous exposure). The assay is classed as functional. Conditions: PC-3, 48 h. Put shortly: as §1
For assay [8], the system named is 2008. Briefly: 50% Growth inhibitory concentration( GI 50 ) by using 2008 human ovarian carcinoma cell lines. The assay is classed as functional. Summed up: as §1
For another assay, the target named is Tubulin (Bos taurus). Briefly: Inhibition of tubulin polymerization of purified bovine brain tubulin.
A further assay deals with MCF7. Briefly: Tested for 50% growth inhibitory concentration by using MCF-7 cell lines. The assay is classed as functional. The following applies: Homo sapiens. Put shortly:
as §1

The structures appear in SMILES notation. Where only a bound is given, the exact number is not on record here.

Consider `COc1cc(/C=N\OC[C@H]2C[C@@H]2C2C[C@]2(C)CCC(O)c2cccs2)cc(OC)c1OC` (some centres undefined), for which the GI50 – broadly, the concentration giving 50% growth inhibition – came out at 9.9 µM with 2008 [1], 0.98 µM in the assay on MDA-MB-231 and 1.2 µM with PC-3 [4]. In addition, the inhibition (as a rule, the drop in the measured response relative to a control, in per cent) at 5 µM with A2780 [2] was below 10%. Also, in the assay with A2780 [3], the TPI is 26%.

For `C=CC[C@@H](CC/C(C)=C/C=C/CC/C=C\[C@@H]1CSC(C(C)(C)C)=N1)OC`, the TPI in the assay on A2780 [5] was 100%. The compound also showed an inhibition at 5 µM with A2780 [6] of 35%. Further, the GI50 was 0.13 µM in the assay with PC-3 [7] and 0.22 µM with 2008 [8].

For `C=CC[C@@H](CC/C(C)=C/C=C/CC/C=C\[C@H]1CSC([C@@H]2C[C@@H]2C)=N1)OC`, at Tubulin (Bos taurus), the IC50 (in general, the midpoint of a concentration-inhibition curve) is 5.5 µM. In addition, the 50% growth inhibitory concentration (GI50) with MCF7 was above 1 µM. In addition, the inhibition at 5 µM in the assay with A2780 [6] came out at 3%.

`C=CC[C@@H](CC/C(C)=C/C=C/CC/C=C\[C@H](CSC)NC(C)=O)OC` registered an IC50 against Tubulin (Bos taurus) of 3.3 µM. In addition, growth in the assay on MCF7 was halved (GI50) at 5.2 µM. This compound had an inhibition at 5 µM in the assay on A2780 [6] of 12%.

The compound `C=CC[C@@H](CC/C(C)=C/C=C/CC/C=C\[C@@H]1COC(C(C)(C)C)=N1)OC` returned a TPI in the assay on A2780 [5] of 0%. In the assay with A2780 [6], this compound registered an inhibition at 5 µM below 10%. The concentration for 50% growth inhibition (GI50) in the assay on PC-3 [7] turned out to be 6.2 µM; with 2008 [8] it was 0.45 µM.

Turning to `C=CC[C@@H](CC/C(C)=C/C=C/CCCO)OC`, the IC50 on Tubulin (Bos taurus) was above 80 µM. In the assay on MCF7, the GI50 was above 10 µM. The same compound came in with an inhibition at 5 µM with A2780 [6] of 0%.

For `C=CC[C@@H](CC/C=C/C=C/CC/C=C\[C@@H]1CSC([C@@H]2C[C@@H]2C)=N1)OC`, halving of growth with MCF7 (GI50) required 0.34 µM. At 5 µM the inhibition in the assay with A2780 [6] was 53%.

`CCCCCCCc1cccc(CC/C=C\[C@@H]2CSC([C@@H]3C[C@@H]3C)=N2)c1` yielded an IC50 against Tubulin (Bos taurus) above 50 µM.

`C=CC[C@@H](CC/C(C)=C/C=C/CC/C=C\c1csc([C@@H]2C[C@@H]2C)n1)OC` yielded an IC50 against Tubulin (Bos taurus) of 0.74 µM. Further, the concentration for 50% growth inhibition (GI50) in the assay on MCF7 turned out to be 0.3 µM. The compound also gave an inhibition at 5 µM in the assay on A2780 [6] of 74%.

`C=CC[C@@H](CC/C(C)=C/C=C/CC/C=C\[C@@H]1CSC([C@@H]2C[C@@H]2C)=N1)OCOC`: at Tubulin (Bos taurus), the concentration for half-maximal inhibition (IC50) was 0.64 µM. For the same compound, the 50% growth inhibitory concentration (GI50) with MCF7 was determined as 0.22 µM. The inhibition at 5 µM in the assay on A2780 [6] is 81%.

Regarding `COc1cc(/C=C\CC/C=C/C=C(\C)CCC(O)c2cccs2)cc(OC)c1OC` (centres undefined), the TPI in the assay with A2780 [5] is given as above 95%. Further, in the assay with A2780 [6], at 5 µM the inhibition was 39%. In addition, it took 0.28 µM to inhibit growth with 2008 [8] by half (GI50).

As to `C=CC[C@@H](CC/C(C)=C/C=C/CC/C=C\c1csc(C(C)(C)C)n1)OC`, the TPI in the assay on A2780 [5] was 100%. In the assay with A2780 [6], this compound registered an inhibition at 5 µM of 38%. Moreover, the concentration for 50% growth inhibition (GI50) was found to be 0.24 µM in the assay with PC-3 [7] and 0.3 µM in the assay with 2008 [8].

In turn, `CC(C)=C/C=C/CC/C=C\[C@@H]1CSC([C@@H]2C[C@@H]2C)=N1` yielded an IC50 at Tubulin (Bos taurus) above 50 µM.

`CCCCCCCCCCCC/C=C\[C@@H]1CSC([C@@H]2C[C@@H]2C)=N1` gave an IC50 at Tubulin (Bos taurus) above 50 µM.

Consider `CCC[C@@H](CC/C(C)=C/C=C/CC/C=C\[C@@H]1CSC([C@@H]2C[C@@H]2C)=N1)OC`, for which, on Tubulin (Bos taurus), the midpoint of inhibition, the IC50, lay at 1.2 µM. In the assay on MCF7, this compound displayed a GI50 of 0.05 µM. The inhibition at 5 µM in the assay with A2780 [6] came out at 85%.

`C=CC[C@@H](CC/C(C)=C\C=C\CC/C=C\[C@@H]1CSC([C@@H]2C[C@@H]2C)=N1)OC` [CURACIN C]: at Tubulin (Bos taurus), the concentration for half-maximal inhibition (IC50) turned out to be 2.3 µM. In the assay on MCF7, this compound had a GI50 of 3.6 µM. Testing at 5 µM in the assay on A2780 [6] gave an inhibition of 10%.

As to `C=CCCC1=N[C@H](/C=C\CC/C=C/C=C(\C)CC[C@H](CC=C)OC)CS1`, at Tubulin (Bos taurus), the IC50 was found to be 0.92 µM. Also, the GI50 with MCF7 came to 0.3 µM. The inhibition at 5 µM with A2780 [6] is 83%.

The record behind these values is ChEMBL document CHEMBL1135577, “Synthesis and biological evaluation of structurally highly modified analogues of the antimitotic natural product curacin A” (J Med Chem, 2002).
